ChEMBL document CHEMBL3525900, “Pharmacokinetics, distribution, and metabolism of [14C]sunitinib in rats, monkeys, and humans” (Drug Metab Dispos, 2012)

Key:
[1] = Drug concentration in female albino rat salivary gland assessed as radioactivity per gram of tissue at 20 mg/kg administered as single dose via gastric gavage measured after 3 hrs by autoradiographic analysis; format: ADME, organism-based; design: dose 20 mg/kg, dosed compound name [14C]Sunitinib; settings: in vivo, po
Procedure, shortened: (§1)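 Sprague Dawley albino rats, ca 7-8 weeks old, dosed once by gastric gavage with [14C]sunitinib L-malate (15 mg freebase/kg, 100 µCi/kg). One male and one female killed by CO2 at 3, 6, 24, 72 and 168 h. Carcasses frozen in solid CO2/hexane, embedded and cut into 30 µm sagittal sections, then freeze-dried. Radioactivity quantified by whole-body autoradiography against standards by regression, background subtracted.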

[2] = Drug concentration in female albino rat lymph node assessed as radioactivity per gram of tissue at 20 mg/kg administered as single dose via gastric gavage measured after 3 hrs by autoradiographic analysis; format: ADME, organism-based; design: dose 20 mg/kg, dosed compound name [14C]Sunitinib; settings: in vivo, po; procedure, shortened: as §1
Large intestine = experiment: Drug concentration in male albino rat large intestine assessed as radioactivity per gram of tissue at 20 mg/kg administered as single dose via gastric gavage measured after 6 hrs by autoradiographic analysis; format: ADME, organism-based; design: dose 20 mg/kg, dosed compound name [14C]Sunitinib; settings: in vivo, po
Brain [3] = experiment: Drug concentration in male albino rat brain assessed as radioactivity per gram of tissue at 20 mg/kg administered as single dose via gastric gavage measured after 3 hrs by autoradiographic analysis; format: ADME, organism-based; design: dose 20 mg/kg, dosed compound name [14C]Sunitinib; settings: in vivo, po
[4] = Drug concentration in female albino rat salivary gland assessed as radioactivity per gram of tissue at 20 mg/kg administered as single dose via gastric gavage measured after 24 hrs by autoradiographic analysis; format: ADME, organism-based; design: dose 20 mg/kg, dosed compound name [14C]Sunitinib; settings: in vivo, po; procedure, shortened: as §1
Brain [5] = experiment: Drug concentration in male Lister Hooded pigmented rat brain assessed as radioactivity per gram of tissue at 20 mg/kg administered as single dose via gastric gavage measured after 24 hrs by autoradiographic analysis; format: ADME, organism-based; design: dose 20 mg/kg, dosed compound name [14C]Sunitinib; settings: in vivo, po
Lung = experiment: Drug concentration in female albino rat lung assessed as radioactivity per gram of tissue at 20 mg/kg administered as single dose via gastric gavage measured after 24 hrs by autoradiographic analysis; format: ADME, organism-based; design: dose 20 mg/kg, dosed compound name [14C]Sunitinib; settings: in vivo, po; procedure, shortened: as §1
Cynomolgus monkey [6] = experiment: Total drug recovery in male cynomolgus monkey at 6 mg/kg, po administered as single dose during 0 to 336 hrs by liquid scintillation counting; format: ADME, organism-based, Macaca fascicularis; design: dose 6 mg/kg, dosed compound name [14C]Sunitinib, route oral; settings: in vivo
Cynomolgus monkey [7] = experiment: Terminal half life as total radioactivity in male cynomolgus monkey plasma at 6 mg/kg, po administered as single dose by LC/MS/MS analysis; format: ADME, organism-based, Macaca fascicularis; design: dose 6 mg/kg, dosed compound name [14C]Sunitinib, route oral; settings: in vivo
Blood = experiment: Drug concentration in male Lister Hooded pigmented rat blood assessed as radioactivity per gram of tissue at 20 mg/kg administered as single dose via gastric gavage measured after 168 hrs by autoradiographic analysis; format: ADME, organism-based; design: dose 20 mg/kg, dosed compound name [14C]Sunitinib; settings: in vivo, po
Spinal cord [8] = experiment: Drug concentration in female albino rat spinal cord assessed as radioactivity per gram of tissue at 20 mg/kg administered as single dose via gastric gavage measured after 3 hrs by autoradiographic analysis; format: ADME, organism-based; design: dose 20 mg/kg, dosed compound name [14C]Sunitinib; settings: in vivo, po
Adrenal = experiment: Drug concentration in female albino rat adrenal assessed as radioactivity per gram of tissue at 20 mg/kg administered as single dose via gastric gavage measured after 72 hrs by autoradiographic analysis; format: ADME, organism-based; design: dose 20 mg/kg, dosed compound name [14C]Sunitinib; settings: in vivo, po
Procedure, shortened: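 Sprague Dawley (albino) rats, ca 7-8 weeks old, received a single gastric-gavage dose of [14C]sunitinib L-malate at 20 mg/kg (15 mg freebase/kg, 100 µCi/kg). One animal per sex killed by CO2 at 3, 6, 24, 72 and 168 h, then frozen in CO2/hexane. 30 µm sagittal sections were cut and freeze-dried. Radioactivity per gram quantified by whole-body autoradiography using regression against standards. LOQ 0.04–0.06 µg freebase equiv/g.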

[9] = Drug concentration in female albino rat skeletal muscle assessed as radioactivity per gram of tissue at 20 mg/kg administered as single dose via gastric gavage measured after 6 hrs by autoradiographic analysis; format: ADME, organism-based; design: dose 20 mg/kg, dosed compound name [14C]Sunitinib; settings: in vivo, po
Cynomolgus monkey [10] = experiment: Tmax as total radioactivity in male cynomolgus monkey plasma at 6 mg/kg, po administered as single dose by LC/MS/MS analysis; format: ADME, organism-based, Macaca fascicularis; design: dose 6 mg/kg, dosed compound name [14C]Sunitinib, route oral; settings: in vivo
[11] = Drug concentration in male Lister Hooded pigmented rat testis assessed as radioactivity per gram of tissue at 20 mg/kg administered as single dose via gastric gavage measured after 72 hrs by autoradiographic analysis; format: ADME, organism-based; design: dose 20 mg/kg, dosed compound name [14C]Sunitinib; settings: in vivo, po
[12] = Drug concentration in male Lister Hooded pigmented rat eye assessed as radioactivity per gram of tissue at 20 mg/kg administered as single dose via gastric gavage measured after 24 hrs by autoradiographic analysis; format: ADME, organism-based; design: dose 20 mg/kg, dosed compound name [14C]Sunitinib; settings: in vivo, po
Brain [13] = experiment: Drug concentration in male albino rat brain assessed as radioactivity per gram of tissue at 20 mg/kg administered as single dose via gastric gavage measured after 6 hrs by autoradiographic analysis; format: ADME, organism-based; design: dose 20 mg/kg, dosed compound name [14C]Sunitinib; settings: in vivo, po
Rattus norvegicus = experiment: Total drug recovery in male Sprague-Dawley rat at 15 mg/kg, po administered as single dose during 0 to 72 hrs by liquid scintillation counting; format: ADME, organism-based; design: dose 15 mg/kg, dosed compound name [14C]Sunitinib, route oral; settings: in vivo
[14] = Drug recovery in feces of male cynomolgus monkey at 6 mg/kg, po administered as single dose during 0 to 336 hrs by liquid scintillation counting; format: ADME, organism-based, Macaca fascicularis; design: dose 6 mg/kg, dosed compound name [14C]Sunitinib, route oral; settings: in vivo
Cynomolgus monkey [15] = experiment: Terminal half life as total radioactivity in female cynomolgus monkey plasma at 6 mg/kg, po administered as single dose by LC/MS/MS analysis; format: ADME, organism-based, Macaca fascicularis; design: dose 6 mg/kg, dosed compound name [14C]Sunitinib, route oral; settings: in vivo
[16] = Drug concentration in male Lister Hooded pigmented rat pituitary gland assessed as radioactivity per gram of tissue at 20 mg/kg administered as single dose via gastric gavage measured after 72 hrs by autoradiographic analysis; format: ADME, organism-based; design: dose 20 mg/kg, dosed compound name [14C]Sunitinib; settings: in vivo, po
[17] = Drug concentration in male Lister Hooded pigmented rat eye assessed as radioactivity per gram of tissue at 20 mg/kg administered as single dose via gastric gavage measured after 72 hrs by autoradiographic analysis; format: ADME, organism-based; design: dose 20 mg/kg, dosed compound name [14C]Sunitinib; settings: in vivo, po
Liver [18] = experiment: Drug concentration in female albino rat liver assessed as radioactivity per gram of tissue at 20 mg/kg administered as single dose via gastric gavage measured after 72 hrs by autoradiographic analysis; format: ADME, organism-based; design: dose 20 mg/kg, dosed compound name [14C]Sunitinib; settings: in vivo, po; procedure, shortened: as §1
[19] = Drug recovery in feces of female Sprague-Dawley rat at 5 mg/kg, iv administered as single dose during 0 to 72 hrs by liquid scintillation counting; format: ADME, organism-based; design: dose 5 mg/kg, dosed compound name [14C]Sunitinib, route intravenous; settings: in vivo
Spinal cord [20] = experiment: Drug concentration in male Lister Hooded pigmented rat spinal cord assessed as radioactivity per gram of tissue at 20 mg/kg administered as single dose via gastric gavage measured after 168 hrs by autoradiographic analysis; format: ADME, organism-based; design: dose 20 mg/kg, dosed compound name [14C]Sunitinib; settings: in vivo, po
[21] = Drug concentration in male Lister Hooded pigmented rat eye assessed as radioactivity per gram of tissue at 20 mg/kg administered as single dose via gastric gavage measured after 336 hrs by autoradiographic analysis; format: ADME, organism-based; design: dose 20 mg/kg, dosed compound name [14C]Sunitinib; settings: in vivo, po
Homo sapiens = experiment: Terminal half life as total radioactivity in human plasma at 50 mg, po administered as single dose measured up to 24 hrs by LC/MS/MS analysis; format: ADME, organism-based; design: dosed compound name [14C]Sunitinib; settings: in vivo
[22] = Drug concentration in male Lister Hooded pigmented rat salivary gland assessed as radioactivity per gram of tissue at 20 mg/kg administered as single dose via gastric gavage measured after 24 hrs by autoradiographic analysis; format: ADME, organism-based; design: dose 20 mg/kg, dosed compound name [14C]Sunitinib; settings: in vivo, po
Liver [23] = experiment: Drug concentration in male albino rat liver assessed as radioactivity per gram of tissue at 20 mg/kg administered as single dose via gastric gavage measured after 24 hrs by autoradiographic analysis; format: ADME, organism-based; design: dose 20 mg/kg, dosed compound name [14C]Sunitinib; settings: in vivo, po
Kidney = experiment: Drug concentration in male Lister Hooded pigmented rat kidney assessed as radioactivity per gram of tissue at 20 mg/kg administered as single dose via gastric gavage measured after 72 hrs by autoradiographic analysis; format: ADME, organism-based; design: dose 20 mg/kg, dosed compound name [14C]Sunitinib; settings: in vivo, po
Stomach = experiment: Drug concentration in female albino rat stomach assessed as radioactivity per gram of tissue at 20 mg/kg administered as single dose via gastric gavage measured after 6 hrs by autoradiographic analysis; format: ADME, organism-based; design: dose 20 mg/kg, dosed compound name [14C]Sunitinib; settings: in vivo, po
Liver [24] = experiment: Drug concentration in female albino rat liver assessed as radioactivity per gram of tissue at 20 mg/kg administered as single dose via gastric gavage measured after 24 hrs by autoradiographic analysis; format: ADME, organism-based; design: dose 20 mg/kg, dosed compound name [14C]Sunitinib; settings: in vivo, po; procedure, shortened: as §1
Spleen = experiment: Drug concentration in female albino rat spleen assessed as radioactivity per gram of tissue at 20 mg/kg administered as single dose via gastric gavage measured after 3 hrs by autoradiographic analysis; format: ADME, organism-based; design: dose 20 mg/kg, dosed compound name [14C]Sunitinib; settings: in vivo, po

CCN(CC)CCNC(=O)c1c(C)[nH]c(/[14CH]=C2\C(=O)Nc3ccc(F)cc32)c1C.O=C(O)C[C@H](O)C(=O)O
Radiolabel recovery [1]: 27.64 ugequiv
Radiolabel recovery [2]: 12.39 ugequiv
Radiolabel recovery (Large intestine): 5.38 ugequiv
Radiolabel recovery (Brain [3]): 0.3 ugequiv
Radiolabel recovery [4]: 2.65 ugequiv
Radiolabel recovery (Brain [5]): 0.06 ugequiv
Radiolabel recovery (Lung): 1.64 ugequiv
Radiolabel recovery (Cynomolgus monkey [6]): 94.1%
beta t1/2 (Cynomolgus monkey [7]): 222 h
Radiolabel recovery (Blood): 0.06 ugequiv
Radiolabel recovery (Spinal cord [8]): 0.28 ugequiv
Radiolabel recovery (Adrenal): 1.52 ugequiv
Radiolabel recovery [9]: 3.33 ugequiv
Tmax (Cynomolgus monkey [10]): 8 h
Radiolabel recovery [11]: 0.87 ugequiv
Radiolabel recovery [12]: 7.8 ugequiv
Radiolabel recovery (Brain [13]): 0.34 ugequiv
Radiolabel recovery (Rattus norvegicus): 85.1%
Radiolabel recovery [14]: 87.3%
beta t1/2 (Cynomolgus monkey [15]): 121 h
Radiolabel recovery [16]: 1.65 ugequiv
Radiolabel recovery [17]: 23.98 ugequiv
Radiolabel recovery (Liver [18]): 0.37 ugequiv
Radiolabel recovery [19]: 77.2%
Radiolabel recovery (Spinal cord [20]): 0.06 ugequiv
Radiolabel recovery [21]: 39.4 ugequiv
beta t1/2 (Homo sapiens): 28.2 h
Radiolabel recovery [22]: 3.52 ugequiv
Radiolabel recovery (Liver [23]): 1.7 ugequiv
Radiolabel recovery (Kidney): 0.26 ugequiv
Radiolabel recovery (Stomach): 8.54 ugequiv
Radiolabel recovery (Liver [24]): 2.8 ugequiv
Radiolabel recovery (Spleen): 30.72 ugequiv
